Experimental data: ChEMBL document CHEMBL1806372, “Cytotoxic ring A-modified steroid analogues derived from Grundmann's ketone” (Eur J Med Chem, 2011)
Calls of active or inactive are those of the source. The rule behind the calls is not given here.

Key:
HL-60 = assay: Cytotoxicity against human HL60 cells after 24 hrs by MTT assay; assay type: functional, cell-based; settings: HL-60, 24 h
Summary of the method: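 HL-60 cells kept in RPMI 1640 with 10% FBS, no antibiotics, 37 °C, humidified 5% CO2. Cells (9 × 10^5 cells/mL) exposed to compound in 96-well plates for 24 h at 37 °C. MTT in PBS (5 mg/mL) added for 2 h, then DMSO, shaken 1 h and read photometrically. IC50 determined; cisplatin reference.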

Nakaseomyces glabratus = assay: Antifungal activity against Candida glabrata assessed as zone of inhibition at 5 uL and 28 degC after 36 hrs by disk diffusion method; assay type: functional
Summary of the method: (§1)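 Agar disc diffusion with the test compound applied as a 1% (w/v) DMSO solution. Yeasts were grown on AC agar and Aspergillus niger on potato dextrose broth agar, each strain spread evenly. Plates were covered and kept 36 h at 28 °C, and the inhibition zone diameter was read in mm. Clotrimazole served as reference.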

Yarrowia lipolytica = assay: Antifungal activity against Yarrowia lipolytica assessed as zone of inhibition at 5 uL and 28 degC after 36 hrs by disk diffusion method; assay type: functional; summary of the method: as §1
[1] = (§2) Antibacterial activity against Pseudomonas antimicrobica assessed as zone of inhibition at 5 uL and 32 degC after 36 hrs by disk diffusion method; assay type: functional, Burkholderia gladioli
Summary of the method: (§3)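 Disc diffusion on AC agar, each strain spread evenly over the medium; test compounds given as 1% (w/v) DMSO solutions. Plates covered and incubated 36 h at 32 °C, then the diameter of the zone of inhibited growth measured in mm. Tetracycline served as antibacterial reference.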

[2] = Antifungal activity against Hyphopichia burtonii assessed as zone of inhibition at 5 uL and 28 degC after 36 hrs by disk diffusion method; assay type: functional; summary of the method: as §1
Escherichia coli = assay: Antibacterial activity against Escherichia coli assessed as zone of inhibition at 5 uL and 32 degC after 36 hrs by disk diffusion method; assay type: functional; summary of the method: as §3
Aspergillus niger = assay: Antifungal activity against Aspergillus niger assessed as zone of inhibition at 5 uL and 28 degC after 36 hrs by disk diffusion method; assay type: functional; summary of the method: as §1
Streptococcus entericus = assay: Antibacterial activity against Streptococcus entericus assessed as zone of inhibition at 5 uL and 32 degC after 36 hrs by disk diffusion method; assay type: functional; summary of the method: as §3
Staphylococcus equorum = assay: Antibacterial activity against Staphylococcus equorum assessed as zone of inhibition at 5 uL and 32 degC after 36 hrs at by disk diffusion method; assay type: functional; summary of the method: as §3
Burkholderia gladioli = assay: as §2; assay type: functional; summary of the method: as §3

Compound	IC50 (HL-60)	diameter of the inhibition zone (DIZ) (Nakaseomyces glabratus)	diameter of the inhibition zone (DIZ) (Yarrowia lipolytica)	diameter of the inhibition zone (DIZ) [1]	diameter of the inhibition zone (DIZ) [2]	diameter of the inhibition zone (DIZ) (Escherichia coli)	diameter of the inhibition zone (DIZ) (Aspergillus niger)	diameter of the inhibition zone (DIZ) (Streptococcus entericus)	diameter of the inhibition zone (DIZ) (Staphylococcus equorum)	inhibition zone (IZ) [2]	diameter of the inhibition zone (DIZ) (Burkholderia gladioli)
CC(C)CCC[C@@H](C)[C@H]1CC[C@H]2C3=CC[C@@H]4C(=O)NC(=O)[C@@H]4[C@@H]3CC[C@]12C	16 µM	15 mm	inactive	11 mm	inactive	24 mm	inactive	15 mm	14 mm		
CC(C)CCC[C@@H](C)[C@H]1CC[C@H]2C(/C=C/CO)=CCC[C@]12C	32 µM	18 mm	inactive	18 mm		10 mm	inactive	14 mm	12 mm	22 mm	
CC(C)CCC[C@@H](C)[C@H]1CC[C@H]2C(C#CCCO)=CCC[C@]12C	38 µM	10 mm	inactive	11 mm		10 mm	inactive	14 mm	6 mm	11 mm	
CC(C)=CCCC1=CCn2c(=O)ccc(=O)n2C1	41 µM	inactive	inactive		inactive	inactive	inactive	inactive	inactive		inactive
CC(C)CCC[C@@H](C)[C@H]1CC[C@H]2C3=CCn4c(=O)n(C)c(=O)n4[C@@H]3CC[C@]12C	13 µM	inactive	inactive		inactive	inactive	inactive	inactive	10 mm		inactive
CC(C)CCC[C@@H](C)[C@H]1CC[C@H]2C(/C=C/CN3C(=O)C=CC3=O)=CCC[C@]12C	32 µM	7 mm	inactive	10 mm		9 mm	inactive	15 mm	11 mm	8 mm	
C=CC1=CCC[C@]2(C)[C@@H]([C@H](C)CCCC(C)C)CC[C@@H]12	> 100 µM	inactive	inactive		inactive	inactive	inactive	9 mm	10 mm		inactive
CCCN1C(=O)[C@H]2[C@H](CC=C3[C@H]2CC[C@]2(C)[C@@H]([C@H](C)CCCC(C)C)CC[C@@H]32)C1=O	7 µM	6 mm	10 mm	7 mm		7 mm	inactive	7 mm	inactive	14 mm	
CC(C)CCC[C@@H](C)[C@H]1CC[C@H]2C(CCCCN3C(=O)C=CC3=O)CCC[C@]12C (mixture of isomers)	14 µM	8 mm	inactive	9 mm		10 mm	inactive	12 mm	11 mm	9 mm	
Clc1ccccc1C(c1ccccc1)(c1ccccc1)n1ccnc1 [CLOTRIMAZOLE]		18 mm	18 mm				13 mm			20 mm	
CC(C)CCC[C@@H](C)[C@H]1CC[C@H]2C3=CC[C@@H]4C(=O)OC(=O)[C@@H]4[C@@H]3CC[C@]12C	30 µM	8 mm	inactive	10 mm		7 mm	inactive	12 mm	inactive	10 mm	
CC(C)CCC[C@@H](C)[C@H]1CC[C@H]2C3=CC[C@@H]4C(=O)N(C)C(=O)[C@@H]4[C@@H]3CC[C@]12C	15 µM	10 mm	inactive	7 mm		10 mm	inactive	10 mm	inactive	14 mm	
CN(C)[C@@H]1C(O)=C(C(N)=O)C(=O)[C@@]2(O)C(O)=C3C(=O)c4c(O)cccc4[C@@](C)(O)[C@H]3C[C@@H]12 [TETRACYCLINE]				25 mm		30 mm		22 mm	30 mm		
CCN1C(=O)[C@H]2[C@H](CC=C3[C@H]2CC[C@]2(C)[C@@H]([C@H](C)CCCC(C)C)CC[C@@H]32)C1=O	13 µM	8 mm	inactive	7 mm		7 mm	inactive	11 mm	8 mm	7 mm	
CC(C)CCC[C@@H](C)[C@H]1CC[C@H]2C(C#CCCN3C(=O)C=CC3=O)=CCC[C@]12C	46 µM	10 mm	inactive	13 mm		15 mm	inactive	15 mm	11 mm	12 mm	
CC(C)CCC[C@@H](C)[C@H]1CC[C@H]2C3=CCn4c(=O)c5ccccc5c(=O)n4[C@@H]3CC[C@]12C	17 µM	10 mm	inactive	7 mm		inactive	inactive	inactive	inactive	7 mm	
CC(C)CCC[C@@H](C)[C@H]1CC[C@H]2C(CCCCO)CCC[C@]12C (mixture of isomers)	13 µM										
